UBC13 polyUb: human UBC13 polyubiquitination inhibition. P61088. UBC13 polyubiquitin chain formation, TR-FRET. AID 485273. 330,000 tested, 0.47% active. inhibition, % at 20 µM; in the data active means inhibition above about 45%, passing the limit was not always enough
SENP8 block-1: blocks the human protease SENP8; Q96LD8; purified SENP8, Z-RLRGG-aminoluciferin cleavage, luminescence; inhibition, % at 10 µM; 330,000 tested, 1.2% active; in the data active means inhibition above about 50%
SENP6 inh: blocks the human protease SENP6 | Q9GZR1 | 330,000 tested, 1.8% active | AID 2599 | inhibition, % at 10 µM | Recombinant SENP6 catalytic domain, aminoluciferin luminescence;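 active means inhibition above about 50% at the single tested dose, limit read from the data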;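 further: plate controls were DMSO wells with enzyme for no effect and DMSO wells lacking enzyme for full effect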
SENP8 block-2: SENP8 (human) protease inhibition; Q96LD8; inhibition, % at 20 µM; AID 602440; 360,000 tested, 0.64% active; recombinant SENP8, Nedd8 substrate fluorescence; in the data active means inhibition mostly above about 40%, no sharp cut-off; inactive means mostly below about 27%
SENP7 inh: SENP7 protease inhibition; Q9BQF6; recombinant SENP7, Z-RLRGG-aminoluciferin luminescence, 40 min; inhibition, % at 5 µM; 330,000 tested, 1.5% active;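 active means inhibition above about 50% at the single test dose, limit read from the data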;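 further: plate controls were DMSO with enzyme for no effect and no enzyme buffer wells for full effect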
Target sequence (Q9BQF6 706-1050 limits assumed): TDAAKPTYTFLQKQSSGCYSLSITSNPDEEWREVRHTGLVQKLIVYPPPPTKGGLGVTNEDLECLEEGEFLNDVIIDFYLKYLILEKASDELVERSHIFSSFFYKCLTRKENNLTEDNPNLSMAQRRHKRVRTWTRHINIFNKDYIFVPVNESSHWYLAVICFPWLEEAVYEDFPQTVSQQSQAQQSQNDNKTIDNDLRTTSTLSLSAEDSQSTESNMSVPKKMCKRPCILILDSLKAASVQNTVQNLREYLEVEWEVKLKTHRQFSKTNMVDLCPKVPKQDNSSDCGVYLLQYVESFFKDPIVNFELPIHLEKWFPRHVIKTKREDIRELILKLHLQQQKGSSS
Apaf1 inhib: human Apaf-1 inhibition; reconstituted apoptosome caspase-3 activity, DEVD-Rh110 fluorescence; inhibition, % at 20 µM; 330,000 tested, 0.71% active; AID 489030; active means inhibition of at least 40% at 20 µM;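 further: plate controls were DMSO wells for no effect and DEVD-CHO caspase inhibitor wells for full effect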
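System – cell-free apoptosome with Apaf-1, procaspase-3 and caspase-9 · Buffer or medium – pH 7.5 Hepes buffer with CHAPS, BSA, DTT · Also added – cytochrome c with DEVD-Rh110 · Times – 30 min compound preincubation, 50 min activation, room temperature · Technique – Rh110 fluorescence intensity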
Active calls of the source: *; ? = inconclusive; . = no result shown. A selection: hits, their analogues and other compounds. The true share with any hit is near 3%.

SMILES | UBC13 polyUb | SENP8 block-1 | SENP6 inh | SENP8 block-2 | SENP7 inh | Apaf1 inhib
CC(=O)c1c(C)oc2c1C(=O)c1ccccc1C2=O | . | . | . | 41* | . | .
O=C1C(=O)c2cccnc2-c2ncccc21 | . | . | . | 110* | . | .
Cn1cc(/C=C(\NC(=O)c2ccccc2)C(=O)NCCN2CCOCC2)c2ccccc21 | -12 | -13 | -11 | 9 | 10 | 2
CC1CCC2C(=O)N(c3ccc(NC4CCCCC4)c([N+](=O)[O-])c3)C(=O)C2C1 (centres undefined) | -24 | 1 | -7 | 24 | 2 | 17
COc1cc(-c2nc(-c3ccccn3)no2)cc(OC)c1OC | -4 | -8 | -6 | -5 | -7 | -2
CCCSc1nc2c(cnn2-c2ccccc2)c(=O)n1N | 4 | 22 | 31 | 6 | 36 | -3
CC(=O)Nc1ccc(-c2cc3ccccc3o2)cc1 | 7 | 10 | 49 | -253 | 51* | -2
Cc1c(NC(=O)C(C)OC(=O)CCC2CCCC2)c(=O)n(-c2ccccc2)n1C (centres undefined) | 3 | -3 | -10 | 8 | -2 | -6
COc1ccc(C(=O)N2CCc3ccccc32)cc1S(=O)(=O)N1CCOCC1 | 6 | 0 | 0 | 4 | 2 | -5
CC(=O)NN1C(=O)/C(=C/c2ccc(Br)o2)SC1=S | -11 | -6 | -1 | 44* | -6 | -4
COc1ccc2[nH]c3c(C)c4ccncc4c(C)c3c2c1 | ? | -12 | -33 | -198 | -6 | 76*
CCOC(=O)c1c2c(n(C)c1COC)C(=O)C(=O)c1ccc(Br)cc1-2 | -56 | 97* | 96* | . | 95* | 97*
CCN(CC)CCOC(=O)c1ccc(NC(=O)CCCN2C(=O)/C(=C\c3cccs3)SC2=S)cc1 | 13 | -21 | -7 | 35 | -11 | 60*
CC(C(=O)Nc1ccc(N(C)C)cc1)N1C(=O)c2ccccc2S1(=O)=O (centres undefined) | 3 | 1 | 0 | 12 | -6 | 6
COc1ccc([N+](=O)[O-])cc1C(=O)C(=O)c1ccccc1 | -10 | -12 | -11 | 44* | -15 | 3
COc1ccc2c(ccn2S(=O)(=O)c2ccccc2)c1 | -10 | -9 | 0 | 6 | -13 | 17
COc1cc2c(cc1OC)C(C)N(C(=O)c1cccs1)CC2 (centres undefined) | -8 | -9 | 2 | 19 | -4 | -3
COc1ccc(C(=O)NCC(=O)N2CCN(c3ncccn3)CC2)cc1OC | 0 | -5 | -17 | -23 | 7 | 0
O=C1Nc2cc(C(=O)NCCN3CCCCCC3)ccc2S/C1=C\c1ccccc1 | 36 | 6 | 7 | -10 | 1 | 23
COc1cc2c3nnc(-c4ccc(F)cc4)c-3cn(Cc3cccc(C)c3)c2cc1OC | 79* | -1 | -5 | -363 | 0 | 53*
Cn1c(O)c(/C=N/NC(=O)c2cc3ccccc3cc2O)c2ccccc21 | -6 | 93* | 97* | -251 | 11 | 26
C/C(=N\Nc1cccc2cccnc12)c1ccccn1 | -18 | 89* | 72* | -25 | 92* | 12
CC1CCCCC1NC(=O)NC(=O)COC(=O)c1ccc(OC(F)F)cc1 (centres undefined) | -6 | 4 | -2 | -2 | -4 | 28
CC(C)=CCC/C(C)=C/CC/C(C)=N/O | 9 | 0 | 25 | 20 | 1 | -3
CCOc1cc(/C=N/O)ccc1OCc1ccc(F)cc1 | -6 | -3 | -9 | 15 | -4 | 12
SMILES | UBC13 polyUb | SENP8 block-1 | SENP6 inh | SENP8 block-2 | SENP7 inh | Apaf1 inhib
CCOc1cc(/C=N/N=C(N)N)ccc1OCc1ccc(Cl)cc1 | . | . | . | 7 | . | .
NC(N)=N/N=C/c1ccc(OCc2ccccc2Cl)cc1 | 74* | -19 | -24 | 10 | -8 | 43*
Oc1cc2c(cc1O)C1c3ccc(O)c(O)c3OCC1(O)C2 (centres undefined) | 9 | 2 | 4 | 69* | 10 | 12
Cc1ccc(CN(C)C(=O)CCNS(=O)(=O)c2ccccc2)o1 | -5 | -11 | -12 | 7 | -3 | 5
CCN(CC)CCN(C(=O)c1ccc2c(c1)CCCC2)c1nc2cc(OC)c(OC)cc2s1 | 32 | -11 | -17 | 3 | -1 | 48*
COc1ccc(NC(=O)CCl)cn1 | -12 | 26 | 49 | . | 20 | 67*
CCOc1ccccc1NC(=O)CCCc1ccc(OC)c(C)c1 | -1 | -5 | 4 | -2 | 5 | 10
O=C(Nc1ccc(F)c(F)c1)C1CCN(S(=O)(=O)c2cccs2)CC1 | 4 | 5 | -4 | 18 | -6 | 6
Cc1[nH]c2ccccc2c1N=Nc1ccc(F)cc1 | -2 | -8 | 15 | 47* | -6 | -10

Screens as filed in PubChem BioAssay.
